Source: publication PMC3268052 (Journal of Molecular Biology, 2011)
Like-named read-outs stand apart in the source and are kept apart here. One block for each molecule: values may come before it.

Assays:
[1] = target: T1, PKR (Homo sapiens, UniProt P19525); test: analytical ultracentrifugation; settings: cited from earlier work
[2] = target: T1, PKR; assay type: binding
Outline: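 PKR was purified via heparin–Sepharose then hydroxyapatite and titrated into 15 nM BODIPY-labeled heparin oligosaccharides (dp2–dp8) in AU75 buffer, pH 7.5, 20 °C; NaCl was raised to 100 or 125 mM where noted. Excitation 488 nm and emission 515 nm, 6 nm bandwidths. Each point averages three 5-s background-corrected reads, with 5 min equilibration. Kd came from a hyperbolic fit, and fold-difference is the ratio of Kd values.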

[3] = target: T1, PKR; settings: cited from earlier work
[4] = target: T1, PKR; test: PKR autophosphorylation activation assay; assay type: biochemical; settings: 100 nM PKR, P50 buffer, 0.4 mM ATP, 20 min, 32 °C
Outline: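 Autophosphorylation of 100 nM PKR with heparin oligosaccharide activators over a concentration range. P50 buffer: 20 mM Hepes pH 7.5, 50 mM KCl, 5 mM MgCl2, 0.1 mM TCEP. Reactions contained 0.4 mM ATP plus 2 μCi [γ-32P]ATP and ran 20 min at 32 °C. Background autophosphorylation without activator and a 40-bp dsRNA (100 nM) served as references.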

[5] = target: T1, PKR; test: Fluorescence anisotropy competition of bdp8 with unlabeled dp8; assay type: binding; settings: competition of 500 nM bdp8 + 500 nM PKR with unlabeled ligand
Outline: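 Unlabeled heparin oligosaccharide was titrated against 500 nM BODIPY-labeled oligosaccharide plus 500 nM PKR. Run in AU75 buffer (75 mM NaCl, 20 mM Hepes, 0.1 mM EDTA, 0.1 mM TCEP, pH 7.5) at 20 °C. Anisotropy read at excitation 488 nm and emission 515 nm, with 5 min equilibration between points. The competition curve was fitted to yield Kd, which sets the fixed β11 value.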

[6] = target: T1, PKR; test: Sedimentation velocity; assay type: binding; settings: for s(P2H2) / s(PH): uncorrected
[7] = target: the molecule itself; test: sedimentation velocity analytical ultracentrifugation
[8] = Model A with L22 fixed equal to L20, SV

T1 sequence (P19525 whole entry): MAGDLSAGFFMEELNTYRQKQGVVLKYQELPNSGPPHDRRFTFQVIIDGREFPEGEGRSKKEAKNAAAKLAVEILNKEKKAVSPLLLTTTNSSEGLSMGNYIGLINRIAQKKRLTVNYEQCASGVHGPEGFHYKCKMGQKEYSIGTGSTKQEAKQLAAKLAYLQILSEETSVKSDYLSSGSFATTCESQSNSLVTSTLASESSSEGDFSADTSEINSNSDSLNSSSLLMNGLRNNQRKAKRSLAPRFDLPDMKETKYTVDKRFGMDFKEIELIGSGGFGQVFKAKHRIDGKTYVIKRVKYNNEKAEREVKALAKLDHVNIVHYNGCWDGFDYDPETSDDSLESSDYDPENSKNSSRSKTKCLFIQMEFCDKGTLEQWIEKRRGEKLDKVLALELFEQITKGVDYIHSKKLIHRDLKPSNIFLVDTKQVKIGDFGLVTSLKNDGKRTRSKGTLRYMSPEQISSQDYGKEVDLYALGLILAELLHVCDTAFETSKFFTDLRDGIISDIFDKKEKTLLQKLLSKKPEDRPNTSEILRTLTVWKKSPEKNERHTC

Molecule: PKR (from UniProt P19525)
- Kd [1]: 500 µM

B1: PKR (protein)
chain: AGDLSAGFFMEELNTYRQKQGVVLKYQELPNSGPPHDRRFTFQVIIDGREFPEGEGRSKKEAKNAAAKLAVEILNKEKKAVSPLLLTTTNSSEGLSMGNYIGLINRIAQKKRLTVNYEQCASGVHGPEGFHYKCKMGQKEYSIGTGSTKQEAKQLAAKLAYLQILSEETSVKSDYLSSGSFATTCESQSNSLVTSTLASESSSEGDFSADTSEINSNSDSLNSSSLLMNGLRNNQRKAKRSLAPRFDLPDMKETKYTVDKRFGMDFKEIELIGSGGFGQVFKAKHRIDGKTYVIKRVKYNNEKAEREVKALAKLDHVNIVHYNGCWDGFDYDPETSDDSLESSDYDPENSKNSSRSKTKCLFIQMEFCDKGTLEQWIEKRRGEKLDKVLALELFEQITKGVDYIHSKKLIHRDLKPSNIFLVDTKQVKIGDFGLVTSLKNDGKRTRSKGTLRYMSPEQISSQDYGKEVDLYALGLILAELLHVCDTAFETSKFFTDLRDGIISDIFDKKEKTLLQKLLSKKPEDRPNTSEILRTLTVWKKSPEKNERHTC
- Kd [7]: 404 µM

More lines, main results first:

- Fold weaker binding affinity than dp8 [2]: ~150 fold
- Kd ([2]; BODIPY-labeled oligosaccharide, 75 mM NaCl): 32.6 ± 7.4 µM
Molecule: heparin disaccharide [dp2]

- Activation of PKR autophosphorylation [4]: stimulated
Molecule: heparin hexasaccharide [dp6]
- Activation of PKR, relative activity in earlier studies [3]: considerably less active than dp8

- Kd ([2]; 15 nM labeled heparin oligosaccharide, 75 mM NaCl, 20 °C, hyperbolic fit): 0.224 µM
- Kd ([2]; 100 mM NaCl): 2.61 ± 0.05 µM
- Kd ([2]; 125 mM NaCl): 19 ± 1.9 µM
- Kd [5]: 0.262 ± 0.021 µM
- Enhancement of PKR dimerization affinity [6]: about 4 fold
- g(s*) peak maximum ([6]; 60 μM dp8, 2 μM PKR): ~ 4.0 S
- g(s*) peak maximum ([6]; 60 μM dp8, 16 μM PKR): about 4.4 S
- s(P2H2) [6, 8]: 6.21 Svedbergs
- s(PH) [6, 8]: 4.14 Svedbergs
- s(P2H2) ([6]; Model A, SV): 5.98 Svedbergs
- s(PH) ([6]; Model A, SV): 3.98 Svedbergs
- Frictional ratio f/f0 of PKR upon binding of dp8 ([6]; decrease from 1.56 for free PKR monomer): 1.47
- Activation of PKR autophosphorylation [4]: stimulated
Molecule: heparin octasaccharide [dp8]
